# Assay results: ChEMBL document CHEMBL1143844, “Biochemical studies on the mechanism of human immunodeficiency virus type 1 reverse transcriptase resistance to 1-(beta-D-dioxolane)thymine triphosphate” (Antimicrob Agents Chemother, 2007)
# Columns and labels:
# [1] = Activity of HIV1 reverse transcriptase 41L/69S-SG/210W/215Y mutant in presence of 3.2 mM ATP by prA/odT assay
# [2] = (§1) Activity of HIV1 reverse transcriptase wild type HXB2(b) in presence of 3.2 mM ATP by prA/odT assay; set-up: species or system Human immunodeficiency virus 1
# Summary of the method: (§2)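 Buffer is HEPES 50 mM pH 7.3 with MgCl2 10 mM, Triton X-100 0.5% and BSA 0.1 mg/ml. RT 4–12 pM/well, 33°C for 180 min, no NaOH step. Km obtained as the mean of at least two runs done in duplicate.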
# [3] = (§3) Activity of HIV1 reverse transcriptase 41L/67N/70R/215Y/219Q mutant in presence of 3.2 mM ATP by prA/odT assay; set-up: species or system Human immunodeficiency virus 1
# Summary of the method: (§4)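 Buffer: 50 mM HEPES pH 7.3, 10 mM MgCl2, 0.5% Triton X-100, 0.1 mg/ml BSA. Incubation 180 min at 33°C. Product detected with AP-conjugated anti-BrdU at 405 nm. […] Ki from four inhibitor levels. At least two experiments in duplicate.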
# [4] = (§5) Activity of HIV1 reverse transcriptase 41L/67N/70R/210W/215Y mutant in presence of 3.2 mM ATP by prA/odT assay; set-up: species or system Human immunodeficiency virus 1
# Summary of the method: as §4
# [5] = Inhibition of HIV1 LAI reverse transcriptase 65R mutant by heteropolymeric DNA polymerase assay; set-up: species or system Human immunodeficiency virus 1
# Summary of the method: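 Purified p66/p51 HIV-1 RT, or p66 homodimer for 65R, at 30–100 pM (about 1.5–4.5 mU/well). Plate-bound 18-mer DNA primer on a 50-base 5′-A12-(GTCA)5-3′ DNA template. dATP, dGTP, dCTP and BrdUTP at 1.0 μM each, no ATP. Buffer: HEPES 50 mM pH 7.3, 10 mM MgCl2. Incubation 180 min at 33°C, NaOH dehybridization, anti-BrdU-AP tracer, A405. IC50 from seven inhibitor concentrations, at least two experiments in duplicate.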
# [6] = Inhibition of HIV1 reverse transcriptase 41L/67N/70R/210W/215Y mutant in presence of 1 uM dNTP by heteropolymeric DNA polymerase assay; set-up: species or system Human immunodeficiency virus 1
# Summary of the method: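 DNA polymerase assay with 5 mM ATP and purified HIV-1 RT (HXB2 background) on a plate-bound primer with a 5′-A12-(GTCA)5-3′ template. Each dNTP (dATP, dGTP, dCTP, BrdUTP) is set at either 1 μM or 20 μM. IC50 from at least two experiments in duplicate. Fold change is relative to wild-type RT at the same dNTP level.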
# [7] = system: Human immunodeficiency virus 1; assay: Activity of HIV1 reverse transcriptase 41L/69S-SG/210W/215Y mutant in presence of 3.2 mM ATP by prA/odT assay
# [8] = system: Human immunodeficiency virus 1; assay: as §1
# Summary of the method: as §2
# [9] = system: Human immunodeficiency virus 1; assay: Activity of HIV1 reverse transcriptase wild type HXB2(a) in presence of 3.2 mM ATP by prA/odT assay
# Summary of the method: as §2
# [10] = target: HIV1 RT 41L/69S-SG/210W/215Y mutant (HIV-1); assay: Inhibition of HIV1 reverse transcriptase 41L/69S-SG/210W/215Y mutant in presence of 3.2 mM ATP by prA/odT assay
# [11] = system: Human immunodeficiency virus 1; assay: as §3
# Summary of the method: as §4
# [12] = system: Human immunodeficiency virus 1; assay: as §5
# Summary of the method: as §4
SMILES,Km [1],Km [2],Km [3],Km [4],IC50 [5],IC50 [6],Km [7],Km [8],Km [9],Ki [10],Km [11],Km [12]
Cc1cn([C@H]2C[C@H](N=[N+]=[N-])[C@@H](COP(=O)(O)OP(=O)(O)OP(=O)(O)O)O2)c(=O)[nH]c1=O [ZIDOVUDINE TRIPHOSPHATE],0.53 µM,0.29 µM,0.49 µM,0.43 µM,,,,,,,,
C[C@H](Cn1cnc2c(N)ncnc21)OCP(=O)(O)OP(=O)(O)OP(=O)(O)O,,,,,12 µM,13 µM,,,,,,
Cc1cn([C@H]2CO[C@@H](COP(=O)(O)OP(=O)(O)OP(=O)(O)O)O2)c(=O)[nH]c1=O,,,,,0.46 µM,0.5 µM,0.5 µM,0.24 µM,0.32 µM,0.059 µM,0.42 µM,0.51 µM
